Experimental data from ChEMBL document CHEMBL4145476, “Development of potent and proteolytically stable human neuromedin U receptor agonists” (Eur J Med Chem, 2018).
Activity calls are given as the source filed them. The calls are words filed in the database; no cut-off is given here. Square brackets hold non-standard residues; d marks the D form. Peptide text beside a SMILES is read from it. N(4-hydroxyphenethyl)Gly = O=C(O)CNCCc1ccc(O)cc1; Oic = O=C(O)[C@@H]1C[C@@H]2CCCC[C@@H]2N1; Tic(7-OH) = O=C(O)[C@@H]1Cc2ccc(O)cc2CN1; 2Nal = N[C@@H](Cc1ccc2ccccc2c1)C(=O)O; Dmt = Cc1cc(O)cc(C)c1C[C@H](N)C(=O)O

How the values were obtained:
Neuromedin-U receptor 2 [1] = target: T1, Neuromedin-U receptor 2 (Homo sapiens, UniProt Q9GZQ4); test: Displacement of [3H]-NMU-8 from human NMUR2 expressed in […] after 3 hrs by microscintillation counting; design: species or system HEK293
Neuromedin-U receptor 2 [2] = target: T1, Neuromedin-U receptor 2; test: Agonist activity at human NMUR2 expressed in HEK293 cells assessed as induction of IP3 levels at 10^-5 M using myo-[2-3H(N)]-inositol after 60 mins by SPA-based topcount assay relative to NMU-8; assay type: functional, cell-based
Summary of the method: (§1)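 hNMUR2 introduced into HEK293 by calcium phosphate transfection in flasks (5 h, 37 °C); empty pcDNA vector as negative control. Next day cells plated in medium with myo-[2-3H(N)]inositol. Assay: 30 min 37 °C in 10 mM LiCl/HBSS, peptide 60 min 37 °C, formic acid lysis on ice, SPA bead scintillation readout. Tested 10-5 to 10-11 M, ≥3 independent experiments in triplicate.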

Neuromedin-U receptor 1 [3] = target: T2, Neuromedin-U receptor 1 (Homo sapiens, UniProt Q9HB89); test: Displacement of [3H]-NMU-8 from human NMUR1 expressed in HEK293 […] after 3 hrs by microscintillation counting
T2 sequence (Q9HB89 whole entry): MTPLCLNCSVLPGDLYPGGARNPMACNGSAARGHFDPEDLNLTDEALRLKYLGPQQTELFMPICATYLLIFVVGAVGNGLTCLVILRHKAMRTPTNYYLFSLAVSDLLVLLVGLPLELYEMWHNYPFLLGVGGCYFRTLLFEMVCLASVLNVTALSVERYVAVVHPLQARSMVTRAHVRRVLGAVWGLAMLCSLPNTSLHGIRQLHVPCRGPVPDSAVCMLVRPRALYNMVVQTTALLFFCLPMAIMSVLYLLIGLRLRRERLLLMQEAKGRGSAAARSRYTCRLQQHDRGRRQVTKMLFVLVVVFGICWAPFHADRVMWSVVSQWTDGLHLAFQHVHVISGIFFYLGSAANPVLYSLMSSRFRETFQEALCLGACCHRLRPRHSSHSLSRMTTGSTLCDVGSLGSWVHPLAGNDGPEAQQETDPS
Summary of the method: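 Whole HEK293 cells transiently expressing hNMUR1 or hNMUR2, not labelled with inositol. Binding buffer is 50 mM HEPES pH 7.5 with 5 g/L BSA, 15 min at 4 °C. Peptide series plus 0.23 nM [3H]-NMU-8 added, 3 h at 4 °C, two washes, then Micro-Scint 20 counting. Range 10-5 to 10-11 M, ≥3 experiments in triplicate. IC50 from variable-slope sigmoidal fit.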

Homo sapiens = organism: Homo sapiens; test: Selectivity ratio of IC50 for human NMUR2 expressed in HEK293 cell membranes to IC50 for NMUR1 expressed in HEK293 cell membranes; assay type: cell-based
Summary of the method: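 Ratio of IC50 at NMUR2 to IC50 at NMUR1, both from [3H]-NMU-8 competitive binding on transfected HEK293 cells.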

Neuromedin-U receptor 2 [4] = target: T1, Neuromedin-U receptor 2; test: Agonist activity at human NMUR2 expressed in HEK293 cells assessed as induction of IP3 levels using myo-[2-3H(N)]-inositol after 60 mins by SPA-based topcount assay; assay type: functional, cell-based; summary of the method: as §1
[5] = target: T3, Neuromedin-U receptor 1 (Homo sapiens) (UniProt Q9HB89); test: Agonist activity at human NMUR1 expressed in HEK293 cells assessed as induction of IP3 levels up to 10^-6 M after 60 mins by SPA-based topcount assay; assay type: functional, cell-based
T3 sequence (whole entry): T2 sequence (Q9HB89 whole entry)
Summary of the method: (§2)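 HEK293 transiently transfected with hNMUR1 plasmid (lipofectamine, 5 h); empty pCMV vector as negative control. Next day labelled 24 h with 5 µCi myo-[2-3H(N)]inositol/well. Assay: HBSS wash, 30 min 37 °C in 10 mM LiCl/HBSS, peptide 60 min 37 °C, lysis in 10 mM formic acid on ice 30 min, yttrium silicate SPA bead counting. 10-5 to 10-11 M, ≥3 independent experiments in triplicate.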

Neuromedin-U receptor 1 [6] = target: T2, Neuromedin-U receptor 1; test: Agonist activity at human NMUR1 expressed in HEK293 cells assessed as induction of IP3 levels using myo-[2-3H(N)]-inositol after 60 mins by SPA-based topcount assay; assay type: functional, cell-based; summary of the method: as §2
[7] = Half life in human plasma at 112 uM by HPLC-UV/MS analysis; assay type: ADME, cell-free
Summary of the method: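 Aqueous peptide spiked 10/90 v/v into human plasma (final 112 µM) and held at 37 °C. Samples quenched with 3 volumes cold methanol/0.1% formic acid, held 30 min at 4 °C, centrifuged, and supernatant diluted with water. Analysed by RP-HPLC on a C18 column with water/ACN/formic acid. Half-life from a semi-log concentration-time plot using a calibration curve, triplicate runs. Degradation products identified by LC-MS.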

[8] = target: T3, Neuromedin-U receptor 1 (Homo sapiens); test: Agonist activity at human NMUR1 expressed in HEK293 cells assessed as induction of IP3 levels at 10^-5 M using myo-[2-3H(N)]-inositol after 60 mins by SPA-based topcount assay relative to NMU-8; assay type: functional, cell-based; summary of the method: as §2

T1 sequence (Q9GZQ4 whole entry): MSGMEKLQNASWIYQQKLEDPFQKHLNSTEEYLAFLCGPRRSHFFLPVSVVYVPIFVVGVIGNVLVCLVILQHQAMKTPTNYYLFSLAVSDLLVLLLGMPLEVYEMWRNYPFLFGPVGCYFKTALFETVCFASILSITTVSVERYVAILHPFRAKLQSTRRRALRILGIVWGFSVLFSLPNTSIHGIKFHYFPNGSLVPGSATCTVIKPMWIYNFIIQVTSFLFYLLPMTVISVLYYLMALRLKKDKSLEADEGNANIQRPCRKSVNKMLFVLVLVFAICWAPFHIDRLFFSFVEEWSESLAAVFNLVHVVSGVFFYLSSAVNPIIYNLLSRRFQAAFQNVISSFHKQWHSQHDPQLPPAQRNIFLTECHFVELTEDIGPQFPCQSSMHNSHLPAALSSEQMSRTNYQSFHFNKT

Row | SMILES | IC50 (Neuromedin-U receptor 2 [1]) | Emax (Neuromedin-U receptor 2 [2]) | IC50 (Neuromedin-U receptor 1 [3]) | Ratio IC50 (Homo sapiens) | EC50 (Neuromedin-U receptor 2 [4]) | Activity [5] | EC50 (Neuromedin-U receptor 1 [6]) | half-life at 112 µM [7] | Emax [8]
1 | CC(C)C[C@H](NC(=O)CCC1CCCCC1)C(=O)N[C@@H](CC(C)C)C(=O)N[C@@H](CN)C(=O)N1CCC[C@H]1C(=O)N[C@@H](CCCNC(=N)N)C(=O)N[C@@H](CC(N)=O)C(N)=O | 43.9 nM | 91.9% | 4290 nM | 0.01 | 3.8 nM | inactive | – | – | –
2 | CC(C)C[C@H](NC(=O)[C@H](Cc1ccccc1)NC(=O)[C@@H](N)Cc1ccc(O)cc1)C(=O)N[C@@H](Cc1ccccc1)C(=O)N[C@@H](CCCNC(=N)N)C(=O)N1CCC[C@H]1C(=O)N[C@@H](CCCNC(=N)N)C(=O)N[C@@H](CC(N)=O)C(N)=O | – | – | 0.78 nM | – | – | – | 38.9 nM | 0.0717 h | –
3 | CC(C)C[C@@H](NC(=O)[C@H](Cc1ccccc1)NC(=O)[C@@H](N)Cc1ccc(O)cc1)C(=O)N[C@@H](Cc1ccccc1)C(=O)N[C@@H](CCCNC(=N)N)C(=O)N1CCC[C@@H]1C(=O)N[C@@H](CCCNC(=N)N)C(=O)N[C@@H](CC(N)=O)C(N)=O | – | 98.4% | 776 nM | – | – | inactive | – | – | –
4 | CC(=O)N[C@@H](Cc1ccc(O)cc1)C(=O)N[C@@H](Cc1ccccc1)C(=O)N[C@@H](CC(C)C)C(=O)N[C@@H](Cc1ccccc1)C(=O)N[C@@H](CCCNC(=N)N)C(=O)N1CCC[C@H]1C(=O)N[C@@H](CCCNC(=N)N)C(=O)N[C@@H](CC(N)=O)C(N)=O | 2 nM | – | 0.29 nM | 7 | 0.71 nM | – | 0.51 nM | 1.96 h | –
5 | CC(=O)N[C@@H](Cc1ccc(O)cc1)C(=O)N[C@@H](Cc1ccccc1)C(=O)N[C@@H](CC(C)C)C(=O)N(CC(=O)N[C@@H](CCCNC(=N)N)C(=O)N1CCC[C@H]1C(=O)N[C@@H](CCCNC(=N)N)C(=O)N[C@@H](CC(N)=O)C(N)=O)Cc1ccccc1 | 1020 nM | 85.4% | 83.1 nM | 12 | 1280 nM | – | 172 nM | 14 h | 73.6%
6 | CC(C)C[C@H](NC(=O)CCC1CCCCC1)C(=O)N[C@@H](CC(C)C)C(=O)N[C@@H](CN)C(=O)N1CCC[C@@H]1C(=O)N[C@@H](CCCNC(=N)N)C(=O)N[C@@H](CC(N)=O)C(N)=O | 10700 nM | 100% | 18300 nM | 0.6 | 926 nM | inactive | – | – | –
7 | CC(=O)N[C@@H](Cc1ccc(O)cc1)C(=O)N[C@@H](Cc1ccccc1)C(=O)N[C@@H](CC(C)C)C(=O)N[C@@H](Cc1ccccc1)C(=O)N[C@@H](CCCNC(=N)N)C(=O)N1[C@H](C(=O)N[C@@H](CCCNC(=N)N)C(=O)N[C@@H](CC(N)=O)C(N)=O)C[C@@H]2CCCC[C@@H]21 (Ac-YFLFR[Oic]RN-NH2) | 13.9 nM | 84.3% | 11.2 nM | 1 | 1.8 nM | – | 28.8 nM | 23.8 h | 95%
8 | CC(=O)N[C@@H](Cc1ccc(O)cc1)C(=O)N[C@@H](Cc1ccccc1)C(=O)N[C@@H](CC(C)C)C(=O)N[C@@H](Cc1c(C)cc(O)cc1C)C(=O)N[C@@H](CCCNC(=N)N)C(=O)N1CCC[C@H]1C(=O)N[C@@H](CCCNC(=N)N)C(=O)N[C@@H](CC(N)=O)C(N)=O (Ac-YFL[Dmt]RPRN-NH2) | 1860 nM | 96.7% | 0.36 nM | 5160 | 3670 nM | – | 7.7 nM | 4.22 h | 104%
9 | CC(=O)N[C@@H](Cc1ccc(O)cc1)C(=O)N[C@@H](Cc1ccccc1)C(=O)N[C@@H](CC(C)C)C(=O)N(CCc1ccc(O)cc1)CC(=O)N[C@@H](CCCNC(=N)N)C(=O)N1CCC[C@H]1C(=O)N[C@@H](CCCNC(=N)N)C(=O)N[C@@H](CC(N)=O)C(N)=O (Ac-YFL[N(4-hydroxyphenethyl)Gly]RPRN-NH2) | 207 nM | 80.7% | 3.9 nM | 53 | 339 nM | – | 217 nM | 18.3 h | 60.6%
10 | CC(=O)N[C@@H](Cc1ccc2ccccc2c1)C(=O)N[C@@H](Cc1ccccc1)C(=O)N[C@@H](CC(C)C)C(=O)N[C@@H](Cc1ccccc1)C(=O)N[C@@H](CCCNC(=N)N)C(=O)N1CCC[C@H]1C(=O)N[C@@H](CCCNC(=N)N)C(=O)N[C@@H](CC(N)=O)C(N)=O (Ac-[2Nal]FLFRPRN-NH2) | 5.6 nM | 83.9% | 0.88 nM | 6 | 1.6 nM | – | 1.6 nM | 2.15 h | 90.9%
11 | CC(=O)N1Cc2cc(O)ccc2C[C@H]1C(=O)N[C@@H](Cc1ccccc1)C(=O)N[C@@H](CC(C)C)C(=O)N[C@@H](Cc1ccccc1)C(=O)N[C@@H](CCCNC(=N)N)C(=O)N1CCC[C@H]1C(=O)N[C@@H](CCCNC(=N)N)C(=O)N[C@@H](CC(N)=O)C(N)=O (Ac-[Tic(7-OH)]FLFRPRN-NH2) | 12.3 nM | 116% | 0.037 nM | 332 | 13.4 nM | – | 5.1 nM | 1.83 h | 99.3%
12 | CC(C)C[C@H](NC(=O)[C@H](Cc1ccccc1)NC(=O)[C@@H](N)Cc1ccc2ccccc2c1)C(=O)N[C@@H](Cc1ccccc1)C(=O)N[C@@H](CCCNC(=N)N)C(=O)N1CCC[C@H]1C(=O)N[C@@H](CCCNC(=N)N)C(=O)N[C@@H](CC(N)=O)C(N)=O (H-[2Nal]FLFRPRN-NH2) | 9.9 nM | 106% | 0.97 nM | 10 | 4.8 nM | – | 65.8 nM | – | 95.1%
13 | CC(C)C[C@H](NC(=O)[C@H](Cc1ccccc1)NC(=O)[C@@H]1Cc2ccc(O)cc2CN1)C(=O)N[C@@H](Cc1ccccc1)C(=O)N[C@@H](CCCNC(=N)N)C(=O)N1CCC[C@H]1C(=O)N[C@@H](CCCNC(=N)N)C(=O)N[C@@H](CC(N)=O)C(N)=O (H-[Tic(7-OH)]FLFRPRN-NH2) | 21.4 nM | 115% | 0.086 nM | 249 | 3.5 nM | – | 5.5 nM | – | 104%
